ChEMBL document CHEMBL1155456, “Thiadiazole carbamates: potent inhibitors of lysosomal acid lipase and potential Niemann-Pick type C disease therapeutics” (J Med Chem, 2010)
pIC50: −log10 of the molar value. The source made the active and inactive calls.

Experiments:
[1] = Cytotoxicity against human GM03123 cells at 10 uM; type: cell-based
[2] = molecular target: T1, Lysosomal acid lipase/cholesteryl ester hydrolase (Homo sapiens) (UniProt P38571); assay: Inhibition of human LAL at 10 uM after 30 mins by fluorescence assay
T1 sequence (whole entry): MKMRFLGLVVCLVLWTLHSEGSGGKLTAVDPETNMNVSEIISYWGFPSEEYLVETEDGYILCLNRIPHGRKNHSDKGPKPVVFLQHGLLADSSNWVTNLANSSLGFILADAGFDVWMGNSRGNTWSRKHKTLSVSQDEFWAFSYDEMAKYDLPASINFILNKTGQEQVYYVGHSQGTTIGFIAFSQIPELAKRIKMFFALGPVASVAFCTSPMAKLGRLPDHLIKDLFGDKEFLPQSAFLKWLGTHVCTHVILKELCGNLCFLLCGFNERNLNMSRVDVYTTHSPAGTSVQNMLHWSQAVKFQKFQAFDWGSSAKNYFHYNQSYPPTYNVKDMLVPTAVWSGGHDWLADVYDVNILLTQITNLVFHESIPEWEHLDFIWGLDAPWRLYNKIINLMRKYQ

[3] = Cytotoxicity against human GM05659 cells at 10 uM; type: cell-based
[4] = molecular target: T1, Lysosomal acid lipase/cholesteryl ester hydrolase (Homo sapiens); assay: Inhibition of LAL in human GM05659 cell lysate assessed as reduction in lysosomal storage organelle cholesterol level at 0.1 to 10 uM after 4 days by bicinchoninic acid assay
Procedure, shortened: (§1)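 Human fibroblasts in MEM with 10% FBS, exposed to compound 3–4 days (withdrawal variant: 3 days treatment, then 1 day compound-free). Cells PBS-washed, rinsed in 150 mM sodium acetate pH 5.5, lysed in 1% Triton X-100 for 30 min at 37 °C. 1 mM (final) 4-methylumbelliferyl oleate added; fluorescence activity normalized to protein by bicinchoninic acid assay.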

[5] = molecular target: T1, Lysosomal acid lipase/cholesteryl ester hydrolase (Homo sapiens); assay: Competitive inhibition of human LAL preincubated for 30 mins by Lineweaver-Burke plot analysis
Procedure, shortened: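 Purified recombinant human LAL pre-incubated with inhibitor 30 min at 37 °C; reaction started with 4-methylumbelliferyl oleate at various concentrations, monitored 45 min. Concentrations are final. Lineweaver-Burk plots fitted by linear regression; two independent experiments, 6–8 wells per treated condition.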

[6] = molecular target: T1, Lysosomal acid lipase/cholesteryl ester hydrolase (Homo sapiens); assay: Inhibition of human LAL assessed as enzyme decarbamoylation rate constant at 10 uM after 30 mins by fluorescence assay
Procedure, shortened: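 Purified human LAL carbamoylated with 10 μM compound for 30 min, then diluted 250× to 40 nM with 125 μM 4-methylumbelliferyl oleate. Run at 37 °C, pH 5.5 acetate buffer with Tween and Triton X-100; fluorescence read every 10 min for 2 h. k3 from linear regression of ln(fraction inhibited) vs time; mean ± SEM of 4 experiments.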

[7] = molecular target: T1, Lysosomal acid lipase/cholesteryl ester hydrolase (Homo sapiens); assay: Inhibition of human LAL at 833 nM by fluorescence assay; settings: TDE = time-dependent effect
Procedure, shortened: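 Purified human LAL pre-incubated with compound at 833 nM for varying times at 37 °C (500 nM final in assay). Reaction started with 125 μM (final) 4-methylumbelliferyl oleate, followed 30 min at 37 °C. Normalized to DMSO control; mean ± SEM of 2 experiments, 12 wells per condition.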

[8] = molecular target: T2, Lysosomal acid lipase/cholesteryl ester hydrolase (Homo sapiens, UniProt P38571); assay: Inhibition of human LAL after 30 mins by fluorescence assay
T2 sequence (P38571 whole entry): T1 sequence (whole entry)
Procedure, shortened: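 Purified recombinant human LAL (1 mU/ml final) with threefold serial compound dilutions in 200 mM sodium acetate pH 5.5, 0.02% Tween-20, 30 min at 37 °C. 125 μM (final) 4-methylumbelliferyl oleate in Triton X-100 added; fluorescence (ex 355/em 450) read after 1 h at 37 °C. IC50 from rectangular-hyperbola fit of normalized activity; mean ± SEM of 3 independent experiments.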

[9] = molecular target: T1, Lysosomal acid lipase/cholesteryl ester hydrolase (Homo sapiens); assay: Inhibition of LAL in intact human GM05659 cells assessed as increase in neutral lipid accumulation in lysosomal storage organelle at 10 uM after 3 days by lipidTox green staining-based fluorescence microscopy; type: cell-based
Procedure, shortened: (§2)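 Fibroblasts in MEM with 10% FBS treated 3 days, stained with filipin or LipidTOX green, imaged by automated fluorescence microscopy. After background correction, integrated thresholded fluorescence within lysosomal storage organelles was normalized to total cell area defined by low-threshold filipin signal.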

[10] = molecular target: T1, Lysosomal acid lipase/cholesteryl ester hydrolase (Homo sapiens); assay: Inhibition of LAL in intact human GM03123 cells assessed as reduction in lysosomal storage organelle cholesterol level at 10 uM after 3 days by filipin LSO assay; type: cell-based; procedure, shortened: as §2
[11] = molecular target: T1, Lysosomal acid lipase/cholesteryl ester hydrolase (Homo sapiens); assay: Inhibition of LAL in human GM05659 cell lysate assessed as reduction in lysosomal storage organelle cholesterol level at 0.1 to 10 uM treated for 3 days measured after 1 day of compound withdrawal by bicinchoninic acid assay; procedure, shortened: as §1

Structure (SMILES)	Activity [1]	inhibition [2]	Activity [3]	also measured
Oc1nsnc1N1CCCC1	Non-toxic	inactive	Non-toxic	–
CC(C(=O)c1ccccc1)c1nsnc1N1CCOCC1 (racemic)	Non-toxic	inactive	Non-toxic	–
NCCCCCCNC(=O)OCc1ccccc1	–	inactive	–	–
O=C(Cc1nsnc1N1CCOCC1)N1CCOCC1	Non-toxic	inactive	Non-toxic	–
O=C(Oc1nsnc1N1CCCCC1)N1CCOCC1	Non-toxic	–	Non-toxic	inhibition [4]: Active; inhibition [5]: Active; Activity [6]: 0.003 min⁻¹; inhibition [7]: tde; pIC50 [8]: 7.17
COC(=O)C(CCc1ccccc1)c1nsnc1N1CCOCC1 (racemic)	Non-toxic	inactive	Non-toxic	–
CNC(=O)Oc1ccc2c(c1)[C@]1(C)CCN(C)[C@@H]1N2C	–	inactive	–	–
CCOC(=O)Cc1nsnc1N1CCOCC1	Non-toxic	inactive	Non-toxic	–
O=C(Cc1nsnc1N1CCCCC1)N1CCOCC1	Non-toxic	inactive	Non-toxic	–
O=C(Oc1nsnc1N1CCOCC1)N1CCOCC1	Non-toxic	–	Non-toxic	inhibition [4]: Active; inhibition [9]: inactive; Activity [6]: 0.0043 min⁻¹; inhibition [10]: inactive; inhibition [7]: tde; pIC50 [8]: 6.31
O=C(Cc1nsnc1N1CCOCC1)c1ccccc1	Non-toxic	inactive	Non-toxic	–
CC(C)(C)C(=O)Cc1nsnc1N1CCOCC1	Non-toxic	inactive	Non-toxic	–
CN1CCC(OC(=O)Nc2ccc(F)cc2)CC1	–	inactive	–	–
O=C(Oc1nsnc1N1CCOCC1)N1CCCCC1	Non-toxic	–	Non-toxic	inhibition [4]: Active; Activity [6]: 0.0016 min⁻¹; inhibition [7]: tde; pIC50 [8]: 6.37
COC(N)=O	–	inactive	–	–
O=C(Oc1nsnc1N1CCCCC1)N1CCCCC1	Non-toxic	–	Non-toxic	inhibition [11]: Active; inhibition [4]: Active; inhibition [9]: Active; Activity [6]: 0.001 min⁻¹; inhibition [10]: Active; inhibition [7]: tde; pIC50 [8]: 6.82
O=C(Oc1nsnc1N1CCCC1)N1CCCCC1	Non-toxic	–	Non-toxic	inhibition [11]: Active; inhibition [4]: Active; Activity [6]: 0.0007 min⁻¹; pIC50 [8]: 6.30
COC(=O)C(C)c1nsnc1N1CCOCC1 (racemic)	Non-toxic	Active	Non-toxic	–
CN(C)C(=O)Oc1cccc([N+](C)(C)C)c1	–	inactive	–	–
CC(C)(C)OC(=O)Cc1nsnc1N1CCCCC1	Non-toxic	–	Non-toxic	–
COC(=O)C(C)(C)c1nsnc1N1CCOCC1	Non-toxic	inactive	Non-toxic	–
O=C(Oc1nsnc1N1CCCCCC1)N1CCOCC1	Non-toxic	–	Non-toxic	inhibition [4]: Active; Activity [6]: 0.0042 min⁻¹; inhibition [7]: tde; pIC50 [8]: 6.72
Oc1nsnc1N1CCOCC1	Non-toxic	inactive	Non-toxic	–
Oc1nsnc1N1CCCCCC1	Non-toxic	inactive	Non-toxic	–
COc1ccccc1OCC(CO)OC(N)=O (stereo not given)	–	inactive	–	–
O=C(Oc1nsnc1N1CCCC1)N1CCOCC1	Non-toxic	–	Non-toxic	inhibition [4]: Active; Activity [6]: 0.0037 min⁻¹; inhibition [7]: tde; pIC50 [8]: 6.33
CC(C)(C)OC(=O)Cc1nsnc1N1CCOCC1	Non-toxic	inactive	Non-toxic	–
O=C(Oc1nsnc1N1CCCCCC1)N1CCCCC1	Non-toxic	–	Non-toxic	inhibition [11]: Active; inhibition [4]: Active; Activity [6]: 0.0013 min⁻¹; inhibition [7]: tde; pIC50 [8]: 6.52
Oc1nsnc1N1CCCCC1	Non-toxic	inactive	Non-toxic	–
